Assay results published in ChEMBL document CHEMBL1122365, “Substituted 1,4-naphthoquinones vs. the ascitic sarcoma 180 of mice” (J Med Chem, 1983).
≈ marks a conversion by molar mass, not a printed value.

What was measured:
[1] = Solubility in water was determined; format: physicochemical
[2] = test system: Mus musculus; test: Maximum survival by an optimum dose at 20 mg/kg in treated to that of untreated mice; format: functional
[3] = Tested for acute toxicity which is the single dose given intraperitoneally that will kill one-half of the mice within 5 days; format: organism-based; conditions: mouse, in vivo, ip
[4] = Effective dose that would give a 25% increase in the survival time against the ascitic sarcoma 180 in mice; format: functional, Mus musculus
Method in brief: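 Swiss mice given 10⁶ ascitic sarcoma 180 cells ip on day 0, then one ip dose of compound daily on days 1-3, with several dose levels. T/C is the mean survival of treated mice over the survival of untreated mice. ED25 is the daily dose giving T/C = 125%, interpolated or extrapolated from a semilog plot of T/C vs. log dose.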

[5] = Partition coefficient (logP); format: physicochemical; conditions: octanol/water
Method in brief: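 Shake-flask method: four samples per compound (1.50–20.0 mg) each equilibrated between known volumes of 1-octanol and water. Solute concentration measured spectroscopically in the water phase; octanol-phase concentration taken by difference. Partition coefficient is the ratio of the two concentrations.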

[6] = test system: Mus musculus; test: Maximum survival by an optimum dose at 4 mg/kg in treated to that of untreated mice; format: functional
[7] = test system: Mus musculus; test: Maximum survival by an optimum dose at 30 mg/kg in treated to that of untreated mice; format: functional
[8] = test system: Mus musculus; test: Maximum survival by an optimum dose at 6 mg/kg in treated to that of untreated mice; format: functional
[9] = test system: Mus musculus; test: Maximum survival by an optimum dose at 7 mg/kg in treated to that of untreated mice; format: functional
[10] = test system: Mus musculus; test: Maximum survival by an optimum dose at 3 mg/kg in treated to that of untreated mice; format: functional
[11] = test system: Mus musculus; test: Maximum survival by an optimum dose at 100 mg/kg in treated to that of untreated mice; format: functional
[12] = test system: Mus musculus; test: Maximum survival by an optimum dose at 60 mg/kg in treated to that of untreated mice; format: functional
[13] = test system: Mus musculus; test: Maximum survival by an optimum dose at 80 mg/kg in treated to that of untreated mice; format: functional
[14] = test system: Mus musculus; test: Maximum survival by an optimum dose at 25 mg/kg in treated to that of untreated mice; format: functional
[15] = Mus musculus, Sarcoma-180, read-out: ED25

NC1=C(Cl)C(=O)c2ccccc2C1=O
solubility [1]: 37.7 µg/mL (≈ 182 µM) | Optimal dose [2]: 112% | LD50 at 120 h [3]: 800 mg/kg | ED25 [4]: 0.123 mmol/kg | ED25 [4, 15]: 25.5 mg/kg | logP ([5]; read-out: logP): 2.08

CC(=O)NC1=C(Cl)C(=O)c2ccccc2C1=O
solubility [1]: 106 µg/mL (≈ 425 µM) | Optimal dose [6]: 284% | LD50 at 120 h [3]: 11 mg/kg | ED25 [4]: 0.01 mmol/kg | ED25 [4, 15]: 2.97 mg/kg | logP ([5]; read-out: logP): 1.42

CC1=CC(=O)c2ccccc2C1=O [MENADIONE]
solubility [1]: 10.6 µg/mL (≈ 61.6 µM) | Optimal dose [7]: 126% | LD50 at 120 h [3]: 150 mg/kg | ED25 [4]: 0.174 mmol/kg | ED25 [4, 15]: 30 mg/kg | logP ([5]; read-out: logP): 2.25

O=C1C(Cl)=C(Cl)C(=O)c2ccccc21 [Dichlon]
Optimal dose [8]: 189% | ED25 [4]: 0.022 mmol/kg | ED25 [4, 15]: 4.89 mg/kg | logP ([5]; read-out: logP): 3.16

CCCOC1=C(Cl)C(=O)c2ccccc2C1=O
Optimal dose [9]: 271% | LD50 at 120 h [3]: 20 mg/kg | ED25 [4]: 0.01 mmol/kg | ED25 [4, 15]: 2.45 mg/kg | logP ([5]; read-out: logP): 2.95

CCOC1=C(Cl)C(=O)c2ccccc2C1=O
solubility [1]: 34.1 µg/mL (≈ 144 µM) | Optimal dose [10]: 230% | LD50 at 120 h [3]: 16 mg/kg | ED25 [4]: 0.008 mmol/kg | ED25 [4, 15]: 1.97 mg/kg | logP ([5]; read-out: logP): 2.61

O=C1C=CC(=O)c2ccccc21 [NAPHTHOQUINONE]
solubility [1]: 89.4 µg/mL (≈ 565 µM) | Optimal dose [10]: 347% | LD50 at 120 h [3]: 5.5 mg/kg | ED25 [4]: 0.012 mmol/kg | ED25 [4, 15]: 1.9 mg/kg | logP ([5]; read-out: logP): 1.74

O=C1C(=O)c2ccccc2C(O)=C1C1CCCC1
solubility [1]: 9.5 µg/mL (≈ 39.2 µM) | Optimal dose [11]: 116% | LD50 at 120 h [3]: 400 mg/kg | ED25 [4]: 0.582 mmol/kg | ED25 [4, 15]: 141 mg/kg | logP ([5]; read-out: logP): 2.69

COC1=CC(=O)c2ccccc2C1=O [2-Methoxy-1,4-naphthoquinone]
solubility [1]: 31.3 µg/mL (≈ 166 µM) | Optimal dose [12]: 154% | LD50 at 120 h [3]: 320 mg/kg | ED25 [4]: 0.262 mmol/kg | ED25 [4, 15]: 49.3 mg/kg | logP ([5]; read-out: logP): 1.59

O=C1C(Cl)=C(Nc2ccccc2)C(=O)c2ccccc21
solubility [1]: 2.4 µg/mL (≈ 8.46 µM) | Optimal dose [13]: 117% | LD50 at 120 h [3]: 1600 mg/kg | ED25 [4]: 0.331 mmol/kg | ED25 [4, 15]: 94 mg/kg | logP [5]: 4.04

COC1=C(Cl)C(=O)c2ccccc2C1=O
solubility [1]: 39.3 µg/mL (≈ 177 µM) | Optimal dose [6]: 315% | LD50 at 120 h [3]: 14 mg/kg | ED25 [4]: 0.011 mmol/kg | ED25 [4, 15]: 2.49 mg/kg | logP ([5]; read-out: logP): 2.15

O=C1C=C(O)C(=O)c2ccccc21 [LAWSONE]
solubility [1]: 255 µg/mL (≈ 1460 µM) | Optimal dose [14]: 104% | LD50 at 120 h [3]: 100 mg/kg | ED25 [4]: 0.19 mmol/kg | ED25 [4, 15]: 33 mg/kg | logP ([5]; read-out: logP): 1.07
